Data set [1] has as its system Liver microsomes. As to the kind of experiment: Half life in human liver microsomes at 1 uM. The class given is ADME, Microsome. Summed up: (§1)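 Human liver microsomes 0.5 mg/mL in 100 mM potassium phosphate pH 7.4 with 5 mM MgCl2 and 1 μM test compound. Preincubated 3 min at 37 °C, then started with 1 mM NADPH, with a testosterone control in parallel. Sampled at 0, 10, 20, 30 and 60 min and quenched in cold acetonitrile/water with formic acid and internal standard. Percent remaining by LC-MS/MS (MRM) versus time 0. t1/2 = 0.693/k from the ln-remaining slope; CLint = k/protein concentration.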

The test system of data set [2] is Liver microsomes. As to the kind of experiment: Intrinsic clearance in human liver microsomes measured per mg of protein at 1 uM by LC-MS/MS analysis. It is filed as ADME, Microsome. Put shortly: as §1
For orientation: Liver microsomes are vesicles of endoplasmic reticulum, rich in cytochrome P450 enzymes.

Data set [3] relates to Liver microsomes. Kind of data set: Metabolic stability in human liver microsomes assessed as compound remaining at 1 uM after 60 mins by LC-MS/MS analysis. It is filed as ADME, Microsome. Particulars: 1 h. Summed up:
as §1

Data set [4] deals with Liver microsomes. Kind of data set: Metabolic stability in human liver microsomes assessed as compound remaining at 1 uM after 30 mins by LC-MS/MS analysis. The class given is ADME, Microsome. The note with it: 0.5 h. Summed up: as §1
The test system of data set [5] is Liver microsomes. As to the kind of experiment: Metabolic stability in human liver microsomes assessed as compound remaining at 1 uM after 20 mins by LC-MS/MS analysis. It is filed as ADME, Microsome. Summed up: as §1
Data set [6] deals with Liver microsomes. Kind of data set: Metabolic stability in human liver microsomes assessed as compound remaining at 1 uM after 10 mins by LC-MS/MS analysis. It is filed as ADME, Microsome. Put shortly: as §1
In data set [7] the test system is MDCK. As to the kind of experiment: Permeability across basolateral to apical side in dog MDCK cells expressing MDR1 assessed as compound recovery at 5 uM after 120 mins by LC-MS/MS analysis. The class given is ADME, cell-based, Canis lupus familiaris. The note with it: 2 h. Put shortly:
(§2)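 MDR1-MDCK monolayers grown to confluence on collagen-coated polycarbonate membranes. Assay buffer was HBSS with 10 mM HEPES and 15 mM glucose, pH 7.4, and the receiver side also held 1% BSA. Monolayers were dosed apically (A-to-B) or basolaterally (B-to-A) at 5 μM, 37 °C, 5% CO2. Donor and receiver were sampled at 120 min, in duplicate, by LC-MS/MS (ESI). Papp and percent recovery were calculated from receiver/donor concentrations.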

In data set [8] the test system is MDCK. As to the kind of experiment: Apparent permeability across basolateral to apical side in dog MDCK cells expressing MDR1 at 5 uM after 120 mins by LC-MS/MS analysis. The class given is ADME, cell-based, Canis lupus familiaris. Particulars: 2 h. Put shortly:
as §2

Data set [9] relates to MDCK. As to the kind of experiment: Permeability across apical to basolateral side in dog MDCK cells expressing MDR1 assessed as compound recovery at 5 uM after 120 mins by LC-MS/MS analysis. The class given is ADME, cell-based, Canis lupus familiaris. Particulars: 2 h. Put shortly:
as §2

Data set [10] concerns MDCK. Kind of data set: Apparent permeability across apical to basolateral side in dog MDCK cells expressing MDR1 at 5 uM after 120 mins by LC-MS/MS analysis. It is filed as ADME, cell-based, Canis lupus familiaris. Particulars: 2 h. Summed up:
as §2

The target in data set [11] is Glutamate receptor ionotropic, NMDA 2D (Rattus norvegicus) (UniProt Q62645). Kind of data set: Negative allosteric modulation of recombinant rat GluN2D receptor expressed in Xenopus laevis oocytes at 100 uM by two-electrode voltage clamp method. It is filed as cell-based. The note with it: Oocyte. Put shortly:
(§3)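 Two-electrode voltage clamp of Xenopus oocytes expressing rat GluN1 with GluN2A, 2B, 2C or 2D. Holding potential −40 mV in recording solution (mM: 90 NaCl, 1 KCl, 0.5 BaCl2, 0.005 EDTA, 10 HEPES, pH 7.4, 23 °C). Compounds diluted from 20 mM DMSO stocks to 0.05–0.1% final DMSO. IC50 from a Hill fit to the averaged composite concentration–response curve, 5–24 oocytes from 2–4 frogs.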

The target in data set [12] is Glutamate receptor ionotropic, NMDA 2C (Rattus norvegicus) (UniProt Q00961). As to the kind of experiment: Negative allosteric modulation of recombinant rat GluN2C receptor expressed in Xenopus laevis oocytes at 100 uM by two-electrode voltage clamp method. The class given is cell-based. The note with it: Oocyte. Put shortly: as §3
Background: In two-electrode clamp one electrode senses voltage and the other passes current.

Data set [13] concerns the target Glutamate receptor ionotropic, NMDA 2B (Rattus norvegicus) (UniProt Q00960). Kind of data set: Negative allosteric modulation of recombinant rat GluN2B receptor expressed in Xenopus laevis oocytes at 100 uM by two-electrode voltage clamp method. Particulars: Oocyte. The class given is cell-based. Summed up: as §3
The target of data set [14] is Glutamate receptor ionotropic, NMDA 2A (Rattus norvegicus) (UniProt Q00959). Kind of data set: Negative allosteric modulation of recombinant rat GluN2A receptor expressed in Xenopus laevis oocytes at 100 uM by two-electrode voltage clamp method. The note with it: Oocyte. It is filed as cell-based. Put shortly:
as §3

Structures are written as SMILES.

The term Papp denotes the rate of passage across a membrane or cell layer, normalised by area and donor concentration. As usually defined, the inhibition is the share of the control response that was lost under treatment.

Glutamate receptor ionotropic, NMDA 2D (Rattus norvegicus), sequence (Q62645 whole entry): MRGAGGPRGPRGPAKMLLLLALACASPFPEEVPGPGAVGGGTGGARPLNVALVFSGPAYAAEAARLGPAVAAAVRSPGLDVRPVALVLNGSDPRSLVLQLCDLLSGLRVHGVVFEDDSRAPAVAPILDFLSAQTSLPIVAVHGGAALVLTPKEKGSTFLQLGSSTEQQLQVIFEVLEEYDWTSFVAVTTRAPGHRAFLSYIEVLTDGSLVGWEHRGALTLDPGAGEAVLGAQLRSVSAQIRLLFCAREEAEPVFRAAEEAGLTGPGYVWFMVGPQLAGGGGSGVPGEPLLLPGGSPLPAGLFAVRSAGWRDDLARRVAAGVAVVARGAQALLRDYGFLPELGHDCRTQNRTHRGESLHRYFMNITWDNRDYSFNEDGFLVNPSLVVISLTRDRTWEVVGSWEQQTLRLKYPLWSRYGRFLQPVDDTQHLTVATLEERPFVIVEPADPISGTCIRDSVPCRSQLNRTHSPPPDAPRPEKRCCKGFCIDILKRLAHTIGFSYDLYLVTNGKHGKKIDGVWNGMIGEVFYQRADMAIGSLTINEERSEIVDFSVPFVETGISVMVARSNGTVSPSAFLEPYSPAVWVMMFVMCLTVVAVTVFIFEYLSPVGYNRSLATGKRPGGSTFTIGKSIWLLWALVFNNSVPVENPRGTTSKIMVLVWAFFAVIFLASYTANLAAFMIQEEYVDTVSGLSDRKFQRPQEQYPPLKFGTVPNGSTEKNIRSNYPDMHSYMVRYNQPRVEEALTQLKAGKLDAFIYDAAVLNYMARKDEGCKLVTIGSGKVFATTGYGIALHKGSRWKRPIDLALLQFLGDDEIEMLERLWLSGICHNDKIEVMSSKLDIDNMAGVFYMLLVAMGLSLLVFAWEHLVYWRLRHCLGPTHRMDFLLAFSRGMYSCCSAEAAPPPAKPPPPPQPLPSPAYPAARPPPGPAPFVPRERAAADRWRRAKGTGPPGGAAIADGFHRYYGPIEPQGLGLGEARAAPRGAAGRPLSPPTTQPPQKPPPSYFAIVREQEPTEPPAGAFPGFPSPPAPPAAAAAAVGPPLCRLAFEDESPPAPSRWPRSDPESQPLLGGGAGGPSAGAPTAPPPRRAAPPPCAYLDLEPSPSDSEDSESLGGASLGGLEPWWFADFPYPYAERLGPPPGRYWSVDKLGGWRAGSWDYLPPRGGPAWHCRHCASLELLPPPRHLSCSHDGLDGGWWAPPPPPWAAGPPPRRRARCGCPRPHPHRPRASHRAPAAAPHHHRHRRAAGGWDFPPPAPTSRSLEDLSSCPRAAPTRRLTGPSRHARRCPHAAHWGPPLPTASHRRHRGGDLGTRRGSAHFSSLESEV
Glutamate receptor ionotropic, NMDA 2B (Rattus norvegicus), sequence (Q00960 27-1482 limits assumed): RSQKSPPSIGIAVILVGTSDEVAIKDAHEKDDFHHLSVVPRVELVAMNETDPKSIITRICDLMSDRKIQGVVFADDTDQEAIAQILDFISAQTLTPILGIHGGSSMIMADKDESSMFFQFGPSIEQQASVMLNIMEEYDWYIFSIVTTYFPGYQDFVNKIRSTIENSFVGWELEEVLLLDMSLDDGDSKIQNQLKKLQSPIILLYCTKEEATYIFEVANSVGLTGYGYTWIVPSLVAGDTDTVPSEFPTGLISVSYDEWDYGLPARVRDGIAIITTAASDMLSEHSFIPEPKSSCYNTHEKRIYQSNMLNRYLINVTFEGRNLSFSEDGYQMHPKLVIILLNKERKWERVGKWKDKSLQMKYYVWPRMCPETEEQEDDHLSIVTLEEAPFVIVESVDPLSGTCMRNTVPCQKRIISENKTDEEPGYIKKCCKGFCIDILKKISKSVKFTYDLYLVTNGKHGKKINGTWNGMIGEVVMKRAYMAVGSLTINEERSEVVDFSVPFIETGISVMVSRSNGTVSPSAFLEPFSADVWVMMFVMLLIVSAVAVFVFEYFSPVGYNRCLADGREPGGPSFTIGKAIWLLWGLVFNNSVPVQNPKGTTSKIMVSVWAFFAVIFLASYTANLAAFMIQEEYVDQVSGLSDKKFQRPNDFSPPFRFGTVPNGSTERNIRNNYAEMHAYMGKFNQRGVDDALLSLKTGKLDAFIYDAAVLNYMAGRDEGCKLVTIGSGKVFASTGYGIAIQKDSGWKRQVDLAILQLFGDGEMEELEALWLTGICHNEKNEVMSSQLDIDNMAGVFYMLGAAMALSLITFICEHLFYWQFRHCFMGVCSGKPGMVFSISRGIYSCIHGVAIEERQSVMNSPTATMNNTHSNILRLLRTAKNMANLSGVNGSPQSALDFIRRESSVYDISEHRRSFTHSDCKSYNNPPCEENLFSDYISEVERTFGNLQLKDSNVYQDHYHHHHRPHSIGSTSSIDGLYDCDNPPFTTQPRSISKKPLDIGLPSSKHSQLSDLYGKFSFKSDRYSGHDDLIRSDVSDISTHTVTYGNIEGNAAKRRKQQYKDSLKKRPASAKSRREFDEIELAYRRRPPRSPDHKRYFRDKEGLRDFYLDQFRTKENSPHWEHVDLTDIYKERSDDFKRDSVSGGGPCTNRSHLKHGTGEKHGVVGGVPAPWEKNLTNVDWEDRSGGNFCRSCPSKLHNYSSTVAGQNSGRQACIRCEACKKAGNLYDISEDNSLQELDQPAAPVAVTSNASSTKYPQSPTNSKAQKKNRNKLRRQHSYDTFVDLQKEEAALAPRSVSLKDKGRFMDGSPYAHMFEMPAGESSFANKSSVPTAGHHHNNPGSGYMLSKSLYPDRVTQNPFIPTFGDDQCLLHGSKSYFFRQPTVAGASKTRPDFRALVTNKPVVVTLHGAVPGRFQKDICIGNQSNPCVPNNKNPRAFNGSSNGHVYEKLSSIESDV
Glutamate receptor ionotropic, NMDA 2C (Rattus norvegicus), sequence (Q00961 20-1237 limits assumed): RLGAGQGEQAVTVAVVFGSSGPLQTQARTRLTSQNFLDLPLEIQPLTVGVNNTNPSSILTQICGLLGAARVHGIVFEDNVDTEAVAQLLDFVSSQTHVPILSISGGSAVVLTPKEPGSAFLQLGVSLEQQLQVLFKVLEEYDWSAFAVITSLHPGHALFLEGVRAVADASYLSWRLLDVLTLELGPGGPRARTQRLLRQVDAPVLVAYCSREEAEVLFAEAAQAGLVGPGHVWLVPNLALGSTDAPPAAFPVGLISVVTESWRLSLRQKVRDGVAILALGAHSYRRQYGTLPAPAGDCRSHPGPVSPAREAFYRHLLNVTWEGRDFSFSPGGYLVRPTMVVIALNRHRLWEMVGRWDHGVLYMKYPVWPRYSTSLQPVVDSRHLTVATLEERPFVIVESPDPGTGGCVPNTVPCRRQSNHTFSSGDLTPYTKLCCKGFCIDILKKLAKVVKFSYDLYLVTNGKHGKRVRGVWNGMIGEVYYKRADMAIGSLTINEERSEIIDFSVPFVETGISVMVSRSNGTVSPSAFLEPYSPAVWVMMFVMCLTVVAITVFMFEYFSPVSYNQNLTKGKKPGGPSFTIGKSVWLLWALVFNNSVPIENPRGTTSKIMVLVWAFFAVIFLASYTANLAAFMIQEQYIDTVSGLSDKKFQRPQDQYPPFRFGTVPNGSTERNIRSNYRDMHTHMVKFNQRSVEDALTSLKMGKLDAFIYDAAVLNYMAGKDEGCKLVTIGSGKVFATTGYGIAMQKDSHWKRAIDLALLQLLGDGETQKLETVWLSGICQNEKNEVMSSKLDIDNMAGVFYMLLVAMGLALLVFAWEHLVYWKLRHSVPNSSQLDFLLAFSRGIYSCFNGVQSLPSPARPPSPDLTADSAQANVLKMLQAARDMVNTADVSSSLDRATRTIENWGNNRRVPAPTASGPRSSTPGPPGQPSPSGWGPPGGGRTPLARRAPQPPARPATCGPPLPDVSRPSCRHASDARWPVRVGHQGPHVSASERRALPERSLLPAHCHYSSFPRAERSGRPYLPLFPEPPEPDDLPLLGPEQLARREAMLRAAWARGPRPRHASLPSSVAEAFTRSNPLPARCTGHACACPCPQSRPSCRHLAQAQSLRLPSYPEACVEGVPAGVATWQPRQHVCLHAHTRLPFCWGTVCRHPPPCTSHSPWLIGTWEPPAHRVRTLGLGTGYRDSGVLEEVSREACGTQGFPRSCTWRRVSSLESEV

In the case of `O=C(CCCF)N1N=C(c2c(-c3ccc(Cl)cc3)c3ccccc3[nH]c2=O)CC1c1ccc(Cl)cc1` (centres undefined), the t1/2 in the data set on Liver microsomes [1] was 35 min. Also, the CLint with Liver microsomes [2] came to 40 µL/min/mg. The Stability in the data set with Liver microsomes [3] was 39%; in the data set on Liver microsomes [4], 49%; in the data set on Liver microsomes [5], 49%; in the data set with Liver microsomes [6], 67%. In addition, the Drug recovery turned out to be 67% with MDCK [7] and 43% with MDCK [9]. In addition, the figures for the Papp with MDCK [8] and in the data set on MDCK [10] were 9.52 ×10⁻⁶ cm/s and 3.88 ×10⁻⁶ cm/s, respectively. The inhibition in [11], in [12], in data set [13] and in data set [14] was under 30% in each case.

These data come from ChEMBL document CHEMBL2424574, “Structure-activity relationships and pharmacophore model of a noncompetitive pyrazoline containing class of GluN2C/GluN2D selective antagonists” (J Med Chem, 2013).
